Measured values published in article PMC6683736 (The Journal of Cell Biology, 2019).

Key:
SGEF = assay: Yeast two-hybrid screen with full-length human SGEF as bait; type: binding; conditions: mouse kidney cDNA library
MDCK cells [1] = assay: Protein levels and junctional localization by WB and IF; type: cell-based, canine
Outline: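 Total lysates of confluent control, SGEF-knockdown and WT-rescue MDCK cells were immunoblotted, with tubulin as loading control. For immunofluorescence, cells were fixed in 3.7% paraformaldehyde, permeabilised with 0.1% Triton X-100 and imaged by confocal. Afadin enrichment was scored as the tricellular/bicellular junction intensity ratio (≥200 junctions, at least three fields, two experiments; Mann–Whitney U test).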

MDCK cells [2] = assay: Height of MDCK monolayer, confocal XZ; type: cell-based, canine; conditions: average, n = 50 cells, three independent experiments; Fig. 5 I
Outline: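 Confocal XZ sections of confluent control, SGEF-knockdown and rescue MDCK monolayers were acquired on a Leica SP8. Cells were stained for E-cadherin, β-catenin and nuclei, or for F-actin and Hoechst, and monolayer height was measured.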

MDCK cells [3] = assay: Actomyosin organization by IF; type: cell-based, canine; conditions: IF, HyVolution
Scribble = assay: Coimmunoprecipitation of SGEF constructs with GFP-Scribble, HEK293FT lysates; type: binding, Human; conditions: GFP-trap nanobodies, WB
MDCK cells [4] = assay: Apical cell area and axial ratio; type: cell-based, canine; conditions: major/minor axis aspect ratio
Outline: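 Apical cell area and axial ratio were measured in control, SGEF-knockdown and WT-rescue MDCK monolayers from two fields in each of two independent experiments (n = 100 cells for area, n = 150 for axial ratio). Plots show min-to-max spread.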

Xenopus embryos = assay: Junctional localization in gastrula-stage embryos; type: in vivo, Xenopus laevis; conditions: live confocal, mNeon-tagged
Outline: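 Embryos were microinjected in the animal hemisphere with mRNAs, either at the two-cell stage (each cell twice) or at the four-cell stage (once). They were raised to gastrula stage (10.5–12) and live-imaged by confocal. mNeon-tagged protein was coexpressed with BFP-ZO-1 (tight junction marker) and PLEKHA7-mCherry (adherens junction marker), and the junctional-to-cytosolic intensity ratio was quantified.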

[5] = system: Scribble/SGEF/Dlg1 ternary complex; assay: Coprecipitation of Scribble with GFP-Dlg1; type: binding; conditions: HA-Scribble and GFP-Dlg1 coexpressed, IP anti-GFP, HEK293
MDCK cells [6] = assay: Zigzag index of tight junctions; type: cell-based, canine; conditions: average; 1 = straight line; CTRL 1.24
Dlg1 = assay: Coimmunoprecipitation of SGEF constructs with GFP-Dlg1, HEK293FT lysates; type: binding, Mouse; conditions: GFP-trap nanobodies, WB
Outline: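 HEK293FT cells were co-transfected by calcium phosphate; medium was changed at 24 h and cells harvested at 48 h. Lysis was in Tris-HCl pH 7.4, MgCl2, 150 mM NaCl, 1% Triton X-100 and protease inhibitors. Equal protein was incubated with GFP-Trap beads for 1 h at 4°C, washed four times, then immunoblotted with anti-GFP and anti-myc (or anti-His).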

MDCK cells [7] = assay: 3D cyst lumen formation in matrigel; type: cell-based, canine
RhoG = RhoG activity pulldown; type: cell-based, canine; conditions: normalized to total RhoG, three independent experiments
Outline: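 Active RhoG was pulled down with GST–ELMO from total lysates of control, SGEF-knockdown and rescue MDCK cells, then immunoblotted with anti-RhoG. Active levels were normalised to total RhoG; mean ± SEM of three independent experiments.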

Molecule	potential binding partner for SGEF (SGEF)	β-catenin and p120-catenin localization at cell–cell junctions (MDCK cells [1]; IF)	localization of Scribble and Dlg1 (MDCK cells [1]; IF, rescue of SGEF KD)	cadherin-6 levels (MDCK cells [1]; WB)	E-cadherin level and localization (MDCK cells [1]; WB and IF)	afadin expression levels and localization at AJs (MDCK cells [1]; WB and IF)	cell height (MDCK cells [2]) [µm]	actomyosin organization at apical junction (MDCK cells [3])	interaction with Scribble (Scribble)	axial ratio (MDCK cells [4])	localization at apical junctional complex (Xenopus embryos)	formation of Scribble/SGEF/Dlg1 ternary complex [5]	zigzag index (MDCK cells [6])	interaction with Dlg1 (Dlg1)	cysts with a single lumen (MDCK cells [7]; Fig. 10 D, red and dark green bars, CTRL 65%) [%]	cysts with an open lumen (MDCK cells [7]; Fig. 10 D, red and orange bars, CTRL 100%) [%]	E-cadherin expression in cysts (MDCK cells [7]; IF, 3D cysts)	cysts with multiple open lumens (MDCK cells [7]; matrigel, 4 d) [%]	active RhoG level (RhoG)
Scribble: Scribble polarity protein, 1–1,630	potential binding partner for SGEF																		
SGEF WT: full-length SGEF 1–871, RhoG-specific GEF, myc- or mNeon-tagged (protein, left off: myc, end not stated, kept) MDGESEVDFSSNSITPLWRRRSIPQPHQVLGRSKPRPQSYQSPNGLLITDFPVEDGGTLLAAQIPAQVPTASDSRTVHRSPLLLGAQRRAVANGGTASPEYRAASPRLRRPKSPKLPKAVPGGSPKSPANGAVTLPAPPPPPVLRPPRTPNAPAPCTPEEDLTGLTASPVPSPTANGLAANNDSPGSGSQSGRKAKDPERGLFPGPQKSSSEQKLPLQRLPSQENELLENPSVVLSTNSPAALKVGKQQIIPKSLASEIKISKSNNQNVEPHKRLLKVRSMVEGLGGPLGHAGEESEVDNDVDSPGSLRRGLRSTSYRRAVVSGFDFDSPTSSKKKNRMSQPVLKVVMEDKEKFSSLGRIKKKMLKGQGTFDGEENAVLYQNYKEKALDIDSDEESEPKEQKSDEKIVIHHKPLRSTWSQLSAVKRKGLSQTVSQEERKRQEAIFEVISSEHSYLLSLEILIRMFKNSKELSDTMTKTERHHLFSNITDVCEASKKFFIELEARHQNNIFIDDISDIVEKHTASTFDPYVKYCTNEVYQQRTLQKLLATNPSFKEVLSRIESHEDCRNLPMISFLILPMQRVTRLPLLMDTICQKTPKDSPKYEVCKRALKEVSKLVRLCNEGARKMERTEMMYTINSQLEFKIKPFPLVSSSRWLVKRGELTAYVEDTVLFSRRTSKQQVYFFLFNDVLIITKKKSEESYNVNDYSLRDQLLVESCDNEELNSSPGKNSSTMLYSRQSSASHLFTLTVLSNHANEKVEMLLGAETQSERARWITALGHSSGKPPADRTSLTQVEIVRSFTAKQPDELSLQVADVVLIYQRVSDGWYEGERLRDGERGWFPMECAKEITCQATIDKNVERMGRLLGLETNV		restored to normal	restored the normal localization of both Scribble and Dlg1	restored to normal levels	restored both the proper expression level and localization of E-cadherin	rescued to normal levels	5.61 ± 0.16	restored the normal apical and basal actomyosin pattern	confirmed the interaction	could be rescued	localized efficiently to the AJC	Scribble coprecipitated efficiently with Dlg1	1.16	able to bind efficiently to Dlg1	36	77	restored to normal levels	40	returned to normal
